Rows were chosen to be rich in hits. Some 0.91% of all compounds tested hit in one or more screens of this group.
L929 necroptosis – L929 zVAD cell death inhibition | viability rescue, % at 10 µM | L929 zVAD necroptosis rescue, ATP luminescence, 24 h; with zVAD 60 µM | actives 0.38% (n = 220,000) | AID 1377;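 active = activation, scaled between plate controls, above about 75%, limit read from the data; inactive = activation under that limit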;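 also: 0% = zVAD with DMSO and 100% = DMSO alone without zVAD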
TNF death inh – inhibitors of TNF-alpha induced necroptosis in Jurkat FADD-/- cells. actives 0.068% (n = 220,000). Jurkat FADD-/- TNF necroptosis rescue, ATP luminescence, 24 h; 0 = TNF only, 100 = no-TNF cells. activation (protection from cell death), % at 10 µM;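 active = activation, meaning protection from cell death, of at least 50% relative to plate controls; inactive = activation below 50%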;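 also: necroptosis triggered by 40 ng/mL TNF-alpha added together with compound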
Lipid droplet – hepatic lipid droplet formation modulation | AML12 mouse hepatocytes, oleate lipid droplets, BODIPY imaging | inhibition, % at 6.5 µM | actives 0.4% (n = 240,000);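 active = lipid droplet intensity inhibited by at least 50%, with more than 500 cells counted; inconclusive = wells with under 300 cells, treated as cytotoxic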
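Material – AML12 mouse liver cells · Also added – oleate loading, 100 µM · Compound dosing – 6.5 µM single-point dosing · Times – overnight treatment with compound plus oleate · Measured by – fluorescence imaging, 20x objective, two fields per well · Read-out – percent inhibition of filter-corrected integrated lipid droplet intensity per well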
Arbovirus inh – antivirals against arbovirus infection; inhibition, % at 10 µM; AID 1251; actives 0.37% (n = 200,000); arbovirus infection cell-based antiviral screen; in the data active = inhibition above about 30%
Pf gamet viab – P. falciparum stage V gametocyte viability inhibition; inhibition, % at 10.9 µM; P. falciparum stage V gametocytes, ATP luminescence, 24 h; AID 743093; actives 0.065% (n = 150,000);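 active = inhibition above the mean plus 3 SD of compounds within the control limits, set per campaign, cut at about 38% in these data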;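 also: 0% = DMSO wells and 100% = medium only without gametocytes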
Lipid drop inh – hepatic lipid droplet formation inhibition, confirmed; shares compounds with Lipid droplet; AML12 mouse hepatocytes, BODIPY lipid droplet imaging; droplets induced with 100 µM oleic acid; inhibition, % at 5.2 µM; actives 65% (n = 870);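 active = inhibition of lipid droplet metric at least 50%, with more than 300 cells in each of four replicates; inconclusive = wells under 300 cells, flagged as toxic or low count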;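 also: plate controls were DMSO with oleic acid for no effect and 5 µM Triacsin-C for full effect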
AML12 cytotox – counter-screen for cytotoxicity in AML12 mouse hepatocytes | shares compounds with Lipid droplet | DAPI nuclear morphology cytotoxicity imaging; active compounds read high; cells fed 100 µM oleate overnight | z-score at 5 µM | actives 3% (n = 870); in the data active = z-score above about 6.3;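 also: compound exposure lasted overnight at 37 °C before fixation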
AML12 tox conf – AML12 hepatocyte cytotoxicity, confirmed; shares compounds with Lipid droplet; AML12 mouse hepatocyte viability, ATP luminescence; cells loaded with 100 µM oleic acid; cytotoxicity, % at 50 µM; 530 tested, under 10 active; AID 463219;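 active = cytotoxicity above 50% in each of four replicates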;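 also: compound exposure lasted overnight at 37 °C before the ATP read; 0% = DMSO-treated cells and 100% = wells with no cells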
* marks the source's active call; other numbers are inactive results; ? = inconclusive; nt = no result given.

SMILES	L929 necroptosis	TNF death inh	Lipid droplet	Arbovirus inh	Pf gamet viab	Lipid drop inh	AML12 cytotox	AML12 tox conf
COc1ccc(NC(=O)CSc2nc3ccccc3nc2N2CCCCC2)cc1	nt	nt	73*	nt	nt	108*	-0.72	1
Cc1cc(C(=O)Cn2nc(C(=O)O)c3ccccc3c2=O)c(C)n1-c1ccccc1	1	-1	-1	-9	-5	nt	nt	nt
COc1cc(NC(=O)CN2CCN(CC(=O)Nc3ccccc3OC)CC2)cc(OC)c1	nt	nt	8	nt	nt	nt	nt	nt
CCCOc1ccc(/C=N/Nc2ccccc2[N+](=O)[O-])c(OCCC)c1	1	2	81*	15	nt	113*	-0.49	7
COc1ccccc1Nc1cc(C(=O)N2CCc3ccccc3C2)c2ccccc2n1	1	1	-23	12	nt	nt	nt	nt
CCN1CCN(CC(=O)N2N=CCC2c2ccccc2)CC1 (configuration not stated)	-1	1	26	nt	-19	nt	nt	nt
CSc1ccc(NC(=O)N2CCC(C(=O)c3ccc(F)cc3)CC2)cc1	nt	nt	71*	nt	nt	96*	0.49	19
O=C(OCCc1cc2ccccc2c(=O)o1)c1ccccc1C(F)(F)F	nt	nt	nt	nt	-19	nt	nt	nt
Cc1ccc(C(=O)Nc2ccccc2C(=O)NCc2cccnc2)cc1	nt	nt	51*	nt	nt	96*	-0.97	22
CCN(CC)S(=O)(=O)c1ccc(N2C(=O)CC2(/C=C/c2ccccc2)C(=O)NC2CCCC2)cc1 (configuration not stated)	1	5	63*	5	8	74	0.43	nt
O=C1CSC(c2cn(-c3ccccc3)nc2-c2ccccc2)N1Cc1ccco1 (configuration not stated)	0	2	61*	-2	nt	87*	-1.1	-21
CCCCCCn1c(N2CCN(c3cccc(Cl)c3)CC2)nc2c1c(=O)[nH]c(=O)n2C	0	-2	nt	-2	nt	nt	nt	nt
COc1ccc2nc(N=Nc3c(O)ccc4ccccc34)sc2c1	46	-7	50*	-33	nt	6	-0.12	nt
N#Cc1ccc(NCC(=O)Nc2ccc3c(c2)OCCO3)cc1	66	2	9	9	-13	nt	nt	nt
COCCn1c(-c2ccc(Cl)cc2)nc2c(c(=O)c3ccccc3n2C)c1=O	1	-2	-6	-5	26	nt	nt	nt
NNc1ncnc2sc3c(c12)CCC3	8	-2	-10	2	9	nt	nt	nt
CCC(CC)c1nn2c(N)c(/C=C3\C(C)=Nc4ccccc43)c(=O)nc2s1	4	3	-10	nt	12	nt	nt	nt
CC(C)=N/N=C1/NC(=O)C(CC(=O)Nc2cc(Cl)ccc2C)S1 (configuration not stated)	0	2	3	-2	nt	nt	nt	nt
Cc1ccc(Nc2cc(C)nn2-c2nc(C)cc(C)n2)cc1	0	-3	nt	-13	nt	nt	nt	nt
Cc1ccc(N2CC(C(=O)Nc3nc4ccc(S(C)(=O)=O)cc4s3)CC2=O)cc1 (configuration not stated)	nt	nt	-2	nt	nt	nt	nt	nt
CC1(C)OC(c2ccccc2)=C/C(=C/C=C2C(=O)c3ccccc3C2=O)O1	-1	-6	73*	-4	3	27	0.25	nt
Cc1nn(-c2cccc(Cl)c2)c2nc(C(F)(F)F)[nH]c(=O)c12	2	1	-33	30	-8	nt	nt	nt
O=C(COC(=O)c1cccs1)Nc1nc(-c2ccccc2)cs1	1	3	10	-1	10	nt	nt	nt
CNc1ccccc1C(C)(C)c1cc(-c2cc(C)cc(C)c2)no1	0	2	7	21	nt	nt	nt	nt
CC(=O)NCCC1CCN(C(=O)C2CCC(=O)N(C3CCCC3)C2)CC1 (configuration not stated)	nt	nt	13	nt	nt	nt	nt	nt
COc1ccc(NC(=O)CSc2cn[nH]n2)cc1OC	nt	nt	-11	nt	nt	nt	nt	nt
CCc1ccccc1NS(=O)(=O)c1cc2c(cc1C)n(C)c(=O)c(=O)n2C	nt	nt	85*	nt	nt	105*	-0.21	9
O=C(CCNC(=O)C1CCN(S(=O)(=O)c2ccccc2)CC1)NCCc1cccc(F)c1	nt	nt	54*	nt	nt	27	-0.15	nt
